Paper PMC5253108 (European journal of medicinal chemistry, 2016)
Read-outs that look alike come from different tables or passages of the source.

Tests used:
[1] = In vitro liver microsomal stability; assay type: in vitro ADME, mouse; conditions: mouse liver microsomes, 1 h
HEK293 kidney cells = assay type: cell-based; conditions: 48 hours, Cell-Titer Glo
HepG2 liver cells = experiment: In vitro cytotoxicity, Cell-Titer Glo viability, HepG2; assay type: cell-based; conditions: 48 hours
[2] = tested on: BEAS2B lung epithelial cells; experiment: In vitro cytotoxicity, Cell-Titer Glo viability, BEAS2B; assay type: cell-based; conditions: 48 hours
[3] = tested on: guinea pig tracheal rings; conditions: cited from earlier work
[4] = tested on: ovalbumin (S/C) BALB/c mice; conditions: given repeatedly over five days; listed as ethyl ester of XHE-III-74; cited from earlier work
Swiss Webster mice [5] = conditions: published previously; cited from earlier work
[6] = mouse, cited from earlier work
[7] = In vitro liver microsomal stability; assay type: in vitro ADME; conditions: liver microsomes
rats = experiment: Sensorimotor impairment in rats; assay type: in vivo, rat; conditions: 15 mg/kg, unpublished results
[8] = tested on: murine house dust mite model of asthma; conditions: cited from earlier work
airway smooth muscle = conditions: cited from earlier work
mice = conditions: aerosol delivery in mice; cited from earlier work
α4β3γ2 GABAAR = α4β3γ2 GABAAR (Homo sapiens, UniProt P18507+P48169); experiment: GABA induced current potentiation, α4β3γ2 GABAAR; assay type: biochemical; conditions: 1 µM compound, GABA EC20 concentration
[9] = tested on: guinea pig tracheal rings; conditions: 50 µM compound, substance P contracted rings
[10] = tested on: ovalbumin (S/C) BALB/c mice; assay type: in vivo, mouse; conditions: 40 mg/kg i.p. for 5 days, 12.5 mg/ml methacholine challenge, p<0.05
In short: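 BALB/c mice were sensitized by ovalbumin injections (2 mg/kg/d in 2 mg alum, days 0, 7, 14) and challenged intranasally with ovalbumin (1.6 mg/kg/d, days 23–27); controls were saline-challenged. Test compound was given i.p. twice daily during the challenge period. Conscious mice had non-invasive sRaw measured after 1 min aerosolized PBS or methacholine (1.56–12.5 mg/mL), averaged over 3 min. Analysis used two-way repeated-measures ANOVA with Bonferroni post-test.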

[11] = Pharmacokinetic study in mice; assay type: in vivo, mouse; conditions: mouse
Swiss Webster mice [12] = experiment: Rotarod assay of sensorimotor coordination in mice; conditions: 40 mg/kg i.p., Swiss Webster mice, 10, 30 and 60 min

Sequence of α4β3γ2 GABAAR (P48169 36-554): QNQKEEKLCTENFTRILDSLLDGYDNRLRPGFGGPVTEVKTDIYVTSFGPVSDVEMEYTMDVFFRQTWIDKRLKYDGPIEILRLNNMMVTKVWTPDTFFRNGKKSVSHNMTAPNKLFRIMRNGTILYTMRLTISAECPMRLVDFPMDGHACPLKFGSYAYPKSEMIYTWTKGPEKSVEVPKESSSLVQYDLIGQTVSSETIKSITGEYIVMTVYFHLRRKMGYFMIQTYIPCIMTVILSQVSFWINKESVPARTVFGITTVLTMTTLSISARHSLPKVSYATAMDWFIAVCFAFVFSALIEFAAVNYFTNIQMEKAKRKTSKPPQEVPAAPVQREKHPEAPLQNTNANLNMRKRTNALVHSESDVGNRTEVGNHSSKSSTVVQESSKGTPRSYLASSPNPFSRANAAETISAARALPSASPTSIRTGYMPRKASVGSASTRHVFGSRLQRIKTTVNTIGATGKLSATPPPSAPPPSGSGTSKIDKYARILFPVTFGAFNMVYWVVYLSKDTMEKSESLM
Sequence of α4β3γ2 GABAAR (P28472 26-473 partner): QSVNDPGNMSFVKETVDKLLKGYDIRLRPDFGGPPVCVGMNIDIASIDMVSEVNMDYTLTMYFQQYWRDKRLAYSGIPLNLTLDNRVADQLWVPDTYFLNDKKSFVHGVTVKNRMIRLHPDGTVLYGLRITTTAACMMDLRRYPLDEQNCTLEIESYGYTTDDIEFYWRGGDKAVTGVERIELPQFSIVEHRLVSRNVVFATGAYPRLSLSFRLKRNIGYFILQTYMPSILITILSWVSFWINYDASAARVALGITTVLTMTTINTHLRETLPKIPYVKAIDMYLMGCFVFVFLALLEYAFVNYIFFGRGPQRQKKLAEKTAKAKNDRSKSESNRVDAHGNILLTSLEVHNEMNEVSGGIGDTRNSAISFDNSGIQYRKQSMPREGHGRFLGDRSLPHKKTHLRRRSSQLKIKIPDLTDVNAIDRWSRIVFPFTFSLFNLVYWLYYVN
Sequence of α4β3γ2 GABAAR (P18507 40-475): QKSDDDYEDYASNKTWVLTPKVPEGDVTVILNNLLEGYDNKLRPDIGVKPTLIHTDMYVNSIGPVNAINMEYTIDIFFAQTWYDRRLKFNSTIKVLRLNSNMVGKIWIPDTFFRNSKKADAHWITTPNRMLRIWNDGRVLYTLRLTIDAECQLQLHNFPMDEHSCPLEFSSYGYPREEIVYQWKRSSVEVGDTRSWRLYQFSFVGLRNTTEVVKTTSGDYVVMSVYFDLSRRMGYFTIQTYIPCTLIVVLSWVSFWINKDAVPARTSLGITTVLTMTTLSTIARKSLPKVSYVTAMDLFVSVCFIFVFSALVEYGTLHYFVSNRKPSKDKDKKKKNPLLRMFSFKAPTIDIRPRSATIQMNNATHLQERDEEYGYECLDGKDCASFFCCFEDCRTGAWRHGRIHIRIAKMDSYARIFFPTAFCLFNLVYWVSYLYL

| SMILES | loss at 1 h in mouse liver microsomes [1] | Toxicity in HEK293 (Kidney) LD50 (HEK293 kidney cells) | Toxicity in HEPG2 (Liver) LD50 (HepG2 liver cells) | Toxicity in BEAS 2B (Lung) LD50 [2] | airway muscle constriction caused by substance P [3] | airway hyperresponsiveness in ovalbumin S/C asthma model [4] | sensorimotor impairment on rotarod (Swiss Webster mice [5]) | AUC for lung exposure ([6]; same dose as 16, lung) | t1/2 ([6]; same dose as 16) | stability in the presence of human liver microsomes [7] | sensorimotor impairment in rats (rats) | airway resistance in murine house dust mite model [8] | relaxation of pre-contracted airway smooth muscle (airway smooth muscle) | airway hyperresponsiveness after aerosol delivery (mice) | potentiation of GABA induced current, α4β3γ2 GABAAR (α4β3γ2 GABAAR) | time to airway smooth muscle relaxation effect [9] | specific airway resistance (sRAW) vs vehicle, 5 day treatment [10] | blood brain barrier penetration ([11]; 5 mg/kg i.p.) | AUC ([11]; lung, ip, 5 mg/kg) | sensorimotor impairment on rotarod (Swiss Webster mice [12]) |
| --- | --- | --- | --- | --- | --- | --- | --- | --- | --- | --- | --- | --- | --- | --- | --- | --- | --- | --- | --- | --- |
| CCOC(=O)c1ncn2c1[C@@H]1CCCN1C(=O)c1cc(OC)ccc1-2 [Compound 5] | less than 20% | >400 µM | >400 µM | >400 µM | significantly reduced airway muscle constriction | reduced airway hyperresponsiveness | weakly induced sensorimotor impairment | 4516 ng·min/mL | 16.3 min | – | – | – | – | – | – | – | – | – | – | – |
| COc1ccc2c(c1)C(=O)N1CCC[C@H]1c1c(C(=O)OC(C)(C)C)ncn1-2 [Compound 7, (S)-tert-Butyl-7-methoxy-9-oxo-11,12,13,13a-tetrahydro-9H-benzo[e]imidazo[5,1-c]pyrrolo[1,2-a][1,4]diazepine-1-carboxylate] | – | >100 µM | >400 µM | >200 µM | significantly reduced airway muscle constriction | – | – | – | – | stable | induced sensorimotor impairment | reduced airway resistance | relaxed pre-contracted airway smooth muscle | reduces airway hyperresponsiveness | – | – | – | – | – | – |
| COc1ccc2c(c1)C(=O)N1CCC[C@H]1c1c(C(=O)N(C)C)ncn1-2 [Compound 16] | less than 20% | >400 µM | >400 µM | >400 µM | – | – | – | – | – | – | – | – | – | – | 319% | ≤ 15 min | significant reduction in sRAW | did penetrate the blood brain barrier | 12.7 ng·h/mL | did not induce sensorimotor impairment |
